Our source for the IC50 and inhibition values is ChEMBL document CHEMBL1158370, “New antimalarial and cytotoxic 4-nerolidylcatechol derivatives” (Eur J Med Chem, 2009).

Each structure is given as a SMILES string. Values after ≈ are worked out from the molar mass of the structure shown. A value given as a limit tells only on which side of the number the result lay.

For assay [1], the system named is MDA-MB-435. As to the kind of experiment: Cytotoxicity against human MDA-MB-435 cells after 72 hrs by MTT assay. The format is functional, cell-based.
The subject of assay [2] is SF-295. As to the kind of experiment: Cytotoxicity against human SF295 cells after 72 hrs by MTT assay. It counts as functional, cell-based. In a few lines: (§1)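 Human tumour lines were grown in RPMI 1640 with 10% fetal bovine serum and 1% antibiotics at 37 °C under 5% CO2. Plating densities were 0.7 × 10⁵ for HCT-8, 0.6 × 10⁵ for SF-295 and 0.3 × 10⁶ for HL-60. Samples came from a 5 mg/mL DMSO stock and were incubated 72 h. MTT read at 550 nm; growth inhibition relative to […]. Triplicate, two independent experiments.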

For assay [3], the system named is HCT-8. As to the kind of experiment: Cytotoxicity against human HCT8 cells after 72 hrs by MTT assay. It counts as functional, cell-based. Summed up:
as §1

Assay [4] concerns Plasmodium falciparum. As to the kind of experiment: Antimalarial activity against Plasmodium falciparum K1 at 50 ug/mL. The format is functional. Summed up:
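Preliminary screen against P. falciparum K1 at two concentrations, printed as 50 and 2.5 (unit unclear). Parasite growth given as percentage reduction versus untreated controls.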

The test system of assay [5] is Plasmodium falciparum. Briefly: Antimalarial activity against Plasmodium falciparum K1. It counts as functional, organism-based. In a few lines: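 P. falciparum K1 (multidrug-resistant) cultured with compound at serial dilutions; growth measured as percentage reduction versus untreated controls; IC50 derived by probit analysis. Only compounds active in the preliminary single-concentration screen went on to this step.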

Assay [6] deals with HL-60. As to the kind of experiment: Cytotoxicity against human HL60 cells after 72 hrs by MTT assay. It counts as functional, cell-based. Particulars: HL-60, 72 h; call rule not given here. Summed up: as §1

On to `C=C[C@@](C)(O)CC/C=C(/C)CCC=C(C)C` [NEROLIDIOL], for which the IC50 result in assay [1] (mda-mb-435), in assay [2] (sf-295) and in assay [3] (hct-8) was “Not Active” each time. The compound also returned an inhibition at 50 µg/mL in assay [4] of 50%.
`CCN(CC)CCCC(C)Nc1ccnc2cc(Cl)ccc12` (stereo unspecified) [CHLOROQUINE PHOSPHATE]: it took 890 nM to reach half-maximal inhibition in assay [5] (IC50).
As for `Oc1ccccc1O` [CATECHOL], the IC50 in assay [1] (Homo sapiens, MDA-MB-435, 72 h, read-out: IC50) was more than 25 µg/mL; in assay [5], 80600 nM; in assay [2] (Homo sapiens, SF-295, 72 h, read-out: IC50) it was 12.9 µg/mL (≈ 117 µM); in assay [6], 1.08 µg/mL (≈ 9.81 µM); in assay [3] (Homo sapiens, HCT-8, 72 h, read-out: IC50), 13.5 µg/mL (≈ 123 µM).
`C=C[C@H]1CN2CC[C@H]1C[C@H]2[C@H](O)c1ccnc2ccc(OC)cc12` [QUININE] showed an IC50 in assay [5] of 12 nM.
